{"source": "ChEMBL document CHEMBL1148178", "about": "“Dicranin, an antimicrobial and 15-lipoxygenase inhibitor from the moss Dicranum scoparium” (1993)", "key": {"Glycine max [1]": {"tested_on": "Glycine max", "test": "Inhibition of soybean 15-LOX at 0.36 uM", "summary_of_the_method": "(§1)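 15-Lipoxygenase inhibition assay run with arachidonic acid (40 μM) as the substrate, at the single test concentration given in each line.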"}, "Glycine max [2]": {"tested_on": "Glycine max", "test": "Inhibition of soybean 15-LOX at 33 ug/ml", "summary_of_the_method": "as §1"}}}
{"smiles": "Oc1ccccc1O", "values": [{"measurement": "inhibition", "setting": "Glycine max [1]", "value": 37, "unit": "%"}, {"measurement": "inhibition", "setting": "Glycine max [2]", "value": 33, "unit": "%"}]}
